Source: the EternaBench riboswitch data

System: MS2 coat protein
Test: apparent Kd, MS2 coat protein; higher = weaker binding; RNA-MaP array; tryptophan 2.4 mM where present
Outline: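 Stalled E. coli RNA polymerase produced the designs on Illumina sequencing-chip clusters. SNAP-549-labelled MS2 coat protein was added from 0.7 or 1.5 nM, doubling to 3 µM, without and then with constant ligand, in 100 mM Tris-HCl pH 7.5, 80 mM KCl, 4 mM MgCl2, BSA, DTT, yeast tRNA and Tween-20. The apparent Kd is the median of filtered per-cluster fits of green signal normalised to red-channel RNA signal and control-cluster median Fmax.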

[1] = designed as: ON switch for tryptophan, no ligand
[2] = ligand present: tryptophan, designed as: ON switch for tryptophan
[3] = designed as: OFF switch for tryptophan, no ligand
[4] = ligand present: tryptophan, designed as: OFF switch for tryptophan

GGGUGGUAGGCGGCCGCCACUGAUUUUUAUUUAUAGAUGACAUGAGGAUCACCCAUGUUUAUAUGCAGGACCGGGCCUGUUGUGG
apparent Kd [1]: 15.7 nM | apparent Kd [2]: 14.2 nM

GGUUGGUCCUCACAUGAGGAUCACCCAUGUCGAGGACCGGUACGGCCGCCACUCGAUUGUACCAGGGCUUAAGAGCCUAUGAGCA
apparent Kd [3]: 11.1 nM | apparent Kd [4]: 8.44 nM

GUACACUAGUCGGCCGCCACUGUUACAUGAGGAUCACCCAUGUAGGAUCACCCAUGACAUGAGGAUAGGACCGGGACGCAUGAGG
apparent Kd [3]: 45 nM | apparent Kd [4]: 41.3 nM

GUCCUCAUGACGGCCGCCACUACACAUGAGGAUCACCCAUGUAAUGAUCCCUUAAAUGAUAAUAGUAGGACCGGGUCACUGUAAG
apparent Kd [1]: 457 nM | apparent Kd [2]: 699 nM

GUGAGCGCCGAACAUCGCUGGUCCUCUAUCCGAGGACCGGUACGGCCGCCACUCGACAUGAGGAUCACCCAUGUUGGCACUGGCG
apparent Kd [3]: 9.37 nM | apparent Kd [4]: 10.7 nM

GUUAUAUGAAAACAUAUAACAGUGGGUGAACGAGGACCGGUACGGCCGCCACUCGGACAUGAGGAUCACCCAUGUCCAUGUGAAA
apparent Kd [3]: 15.8 nM | apparent Kd [4]: 41.4 nM

GUUUUAUACUCGGCCGCCACUGAGAGAGUCAUGUAAACAUGAGGAUCACCCAUGUAAUAUAUAUACAGGACCGGGAGUAGGGUAA
apparent Kd [3]: 12.9 nM | apparent Kd [4]: 15.4 nM

UAAGUUAGGGCGGCCGCCACUCGAACAUGAGGAUCACCCAUGUAAAUUAAUUAAAGGACAUGAAUGAGGACCGGGCCAAGUUAGA
apparent Kd [1]: 15.7 nM | apparent Kd [2]: 13.4 nM

UAAUAAGUACCGGUCCUCAGAUCCUCAUGUCGAGGACCGGUACGGCCGCCACUCGAAACAUGAGGAUCACCCAUGUAAUAAUAAU
apparent Kd [3]: 39.5 nM | apparent Kd [4]: 31.5 nM

UAUAUAUACUCGGCCGCCACUGAGAGAGUCAUGUAAACAUGAGGAUCACCCAUGUAAUAUAUAUACAGGACCGGGAGUAUAUGAA
apparent Kd [3]: 15.3 nM | apparent Kd [4]: 13.6 nM

UAUAUAUAUCACUAACUGUUCUUGAGGUCUCGAGGACCGGUACGGCCGCCACUCGUACCGCCUCACAUGAGGAUCACCCAUGUCC
apparent Kd [3]: 63 nM | apparent Kd [4]: 59.1 nM

UCAUAAGUACCGGUCCUCAGAUCCUCAUGACGAGGACCGGUACGGCCGCCACUCGAAACAUGAGGAUCACCCAUGUAAUAACAUU
apparent Kd [3]: 20.9 nM | apparent Kd [4]: 18.5 nM

UCGUGUCUAUUGGUUUAGCUUUAAUCGUUACGAGGACCGGUACGGCCGCCACUCGAUUUAACAUGAGGAUCACCCAUGUACUCUC
apparent Kd [3]: 19 nM | apparent Kd [4]: 21.2 nM

UCGUUUUAGUCGGCCGCCACUGGUCUCAUGUUCAACAUGAGGAUCACCCAUGUAUCUUAUUUUAACAGGACCGGGACGUAAUAGA
apparent Kd [3]: 50.8 nM | apparent Kd [4]: 19.8 nM

UCUGUUUGCUUUGUUUGUUUCUUCUUUGAGCGAGGACCGGUACGGCCGCCACUCGGGUUACAUGAGGAUCACCCAUGUGGUUUCU
apparent Kd [1]: 98.9 nM | apparent Kd [2]: 57.8 nM

UGGGUACCGACGGCCGCCACUGAAUAUAGACAUGAGGAUCACCCAUGUAGAGAUCCUAGAAUAAACAGGACCGGGUCUGGUGCUA
apparent Kd [3]: 220 nM | apparent Kd [4]: 362 nM

UUCUACGGCGAUCUGGGUUUACCAGAUCGACGAGGACCGGUACGGCCGCCACUCGUGUUUCUUUAACAUGAGGAUCACCCAUGUA
apparent Kd [1]: 48 nM | apparent Kd [2]: 22.4 nM

UUUAUUAUUGACUCGUUUUGGUAUUAAGAACGAGGACCGGUACGGCCGCCACUCGUGAUAUACAUGAGGAUCACCCAUGUUAGCA
apparent Kd [1]: 15.1 nM | apparent Kd [2]: 15.5 nM
